Laboratory results from publication PMC9055496 (RSC Advances, 2020).
Entries after “also recorded” stand apart in the source; their conditions may differ. Where two headings read alike, the source gives them in different places.

Tests used:
[1] = Urinary excretion of unchanged drug in rats after a single oral dose; format: in vivo, Sprague-Dawley rats; settings: rat; for Time period of highest urinary excretion ratio: oral 50 mg kg^−1; for Cumulative amount in urine: n = 5, mean ± SD; for Cumulative urinary excretion, share of the total dose: oral 50 mg kg^−1, during 48 h, unchanged drug
Summary of the method: (§1)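 Male Sprague-Dawley rats (220 ± 20 g), fasted 12 h, given 50 mg kg−1 by gavage in 0.5% CMC-Na (n = 5/group). Urine and feces were collected in metabolic cages at intervals to 48 h; feces were air-dried, weighed and homogenised in saline. Bile-duct-cannulated rats (ether anaesthesia) were dosed after recovery, with bile collected every 2 h to 12 h. Unchanged drug was measured by UHPLC-MS/MS (positive ESI MRM, internal standard; LLOQ 0.005 μg mL−1).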

[2] = Fecal excretion of unchanged drug in rats after a single oral dose; format: in vivo, Sprague-Dawley rats; settings: rat; for Time period of highest fecal excretion ratio: oral 50 mg kg^−1; for Cumulative amount in feces: n = 5, mean ± SD; for Accumulative fecal excretion, share of the total dose: unchanged drug
Summary of the method: as §1

[3] = format: in vivo, Sprague-Dawley rats; settings: for Cumulative amount in bile: bile duct cannulated rat, n = 5, mean ± SD; for Cumulative biliary excretion, share of the dose: rat, oral 50 mg kg^−1, during 12 h, unchanged drug
Summary of the method: as §1

[4] = Total cumulative excretion in three routes; format: in vivo, Sprague-Dawley rats; settings: rat, oral 50 mg kg^−1, unchanged drug
Summary of the method: as §1

[5] = format: in vivo, Sprague-Dawley rats; settings: for Number of metabolites detected and tentatively identified: rat bile, urine, plasma and feces, oral 100 mg kg^−1; for Metabolic stability, comparison in words: rat in vivo metabolite profile, HFBA vs HPABA, R-HFBA vs S-HFBA
Summary of the method: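 Fasted male Sprague-Dawley rats (n = 5/group) received a single 100 mg kg−1 gavage in 0.5% CMC-Na. Urine and feces were collected 0–24 h in metabolic cages, heparinised plasma at 0.5, 3 and 6 h, and bile 0–12 h from bile-duct-catheterised rats. Feces were powdered and sonicated in methanol for 30 min. Analysis was by UHPLC-FT-ICR-MS, positive ESI, m/z 50–1000, with MS/MS at 10 eV.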

[6] = cited from earlier work
[7] = cited from earlier work; remark: listed apart in the source
[8] = cited from earlier work; remark: listed apart in the source
[9] = cited from earlier work; remark: listed apart in the source
[10] = rats, oral (oral or intravenous) administration of each enantiomer

SMILES	Time period of highest urinary excretion ratio [1]	Cumulative amount in urine ([1]; oral 50 mg kg^−1, 2 h)	Cumulative amount in urine ([1]; oral 50 mg kg^−1, 4 h)	Cumulative amount in urine ([1]; oral 50 mg kg^−1, 6 h)	Cumulative amount in urine ([1]; oral 50 mg kg^−1, 8 h)	Cumulative amount in urine ([1]; oral 50 mg kg^−1, 10 h)	Cumulative amount in urine ([1]; oral 50 mg kg^−1, 12 h)	Cumulative amount in urine ([1]; oral 50 mg kg^−1, 24 h)	Cumulative amount in urine ([1]; oral 50 mg kg^−1, 36 h)	Cumulative amount in urine ([1]; oral 50 mg kg^−1, 48 h)	Cumulative urinary excretion, share of the total dose [1]	Time period of highest fecal excretion ratio [2]	Cumulative amount in feces ([2]; oral 50 mg kg^−1, 2 h)	Cumulative amount in feces ([2]; oral 50 mg kg^−1, 4 h)	Cumulative amount in feces ([2]; oral 50 mg kg^−1, 6 h)	Cumulative amount in feces ([2]; oral 50 mg kg^−1, 8 h)	Cumulative amount in feces ([2]; oral 50 mg kg^−1, 10 h)	Cumulative amount in feces ([2]; oral 50 mg kg^−1, 12 h)	Cumulative amount in feces ([2]; oral 50 mg kg^−1, 24 h)	Number of metabolites detected and tentatively identified [5]	also measured
CC(O)C(=O)Nc1ccc(C(F)(F)F)cc1C(=O)O (stereo not shown) [S-HFBA, 2-(2-Hydroxypropanamido)-5-trifluoromethyl benzoic acid]	0 to 2 h	1831 ± 253 µg	2525 ± 285 µg	2713 ± 185 µg	3098 ± 279 µg	3249 ± 294 µg	3313 ± 319 µg	3413 ± 251 µg	3469 ± 216 µg	3489 ± 225 µg	31.7%	10 to 12 h	5.800 ± 7.70 µg	17.60 ± 18.9 µg	89.90 ± 80.3 µg	791.6 ± 519 µg	1604 ± 459 µg	2470 ± 203 µg	2764 ± 248 µg	8	Cumulative amount in feces ([2]; oral 50 mg kg^−1, 36 h): 2878 ± 213 µg; Cumulative amount in feces ([2]; oral 50 mg kg^−1, 48 h): 2944 ± 252 µg; Accumulative fecal excretion, share of the total dose ([2]; oral 50 mg kg^−1, 48 h): 26.8%; Cumulative amount in bile ([3]; oral 50 mg kg^−1, 2 h): 170.8 ± 14.1 µg; Cumulative amount in bile ([3]; oral 50 mg kg^−1, 4 h): 515.4 ± 77.5 µg; Cumulative amount in bile ([3]; oral 50 mg kg^−1, 6 h): 571.8 ± 95.4 µg; Cumulative amount in bile ([3]; oral 50 mg kg^−1, 8 h): 652.9 ± 50.7 µg; Cumulative amount in bile ([3]; oral 50 mg kg^−1, 10 h): 745.6 ± 57.7 µg; Cumulative amount in bile ([3]; oral 50 mg kg^−1, 12 h): 817.0 ± 90.9 µg; Cumulative biliary excretion, share of the dose [3]: 7.4%; Total cumulative excretion in three routes, share of the dose [4]: 58.5%; Anti-inflammatory activity compared with aspirin [6]: superior to aspirin; Antiplatelet aggregation activity compared with aspirin [7]: superior to aspirin; Gastrointestinal toxicity compared with aspirin [8]: less
CC(O)C(=O)Nc1ccc(C(F)(F)F)cc1C(=O)O (stereo not shown) [R-HFBA, 2-(2-Hydroxypropanamido)-5-trifluoromethyl benzoic acid]	0 to 2 h	2747 ± 332 µg	3149 ± 292 µg	3309 ± 457 µg	3894 ± 504 µg	4010 ± 450 µg	4117 ± 435 µg	4333 ± 518 µg	4394 ± 485 µg	4425 ± 478 µg	40.2%	6 to 8 h	6.300 ± 1.60 µg	11.00 ± 3.50 µg	254.1 ± 400 µg	1216 ± 518 µg	1980 ± 512 µg	2362 ± 629 µg	2687 ± 598 µg	7	Cumulative amount in feces ([2]; oral 50 mg kg^−1, 36 h): 2782 ± 635 µg; Cumulative amount in feces ([2]; oral 50 mg kg^−1, 48 h): 2817 ± 626 µg; Accumulative fecal excretion, share of the total dose ([2]; oral 50 mg kg^−1, 48 h): 25.6%; Cumulative amount in bile ([3]; oral 50 mg kg^−1, 2 h): 185.3 ± 8.20 µg; Cumulative amount in bile ([3]; oral 50 mg kg^−1, 4 h): 531.7 ± 95.4 µg; Cumulative amount in bile ([3]; oral 50 mg kg^−1, 6 h): 783.1 ± 56.6 µg; Cumulative amount in bile ([3]; oral 50 mg kg^−1, 8 h): 925.9 ± 68.1 µg; Cumulative amount in bile ([3]; oral 50 mg kg^−1, 10 h): 1075 ± 62.6 µg; Cumulative amount in bile ([3]; oral 50 mg kg^−1, 12 h): 1239 ± 54.6 µg; Cumulative biliary excretion, share of the dose [3]: 11.3%; Total cumulative excretion in three routes, share of the dose [4]: 65.8%; Metabolic stability, comparison in words [5]: more metabolically stable than S-HFBA; AUC compared with S-HFBA [9, 10]: greater; also recorded: larger; Clearance (CL) compared with S-HFBA [9, 10]: significantly lower; t1/2 compared with S-HFBA [9, 10]: greater; also recorded: longer; Anti-inflammatory activity compared with aspirin [6]: superior to aspirin; Antiplatelet aggregation activity compared with aspirin [7]: superior to aspirin; Gastrointestinal toxicity compared with aspirin [8]: less
CC(O)C(=O)Nc1ccc(C(F)(F)F)cc1C(=O)O (stereo not shown) [HFBA, 2-(2-Hydroxypropanamido)-5-trifluoromethyl benzoic acid]																				8	Metabolic stability, comparison in words [5]: more metabolically stable than HPABA; Bioavailability compared with HPABA [9]: better; Half-life compared with HPABA [9]: longer
